Assay outcomes deposited in PubChem by several laboratories.
Shown are actives, neighbours in structure and some others; about 2.3% of the full set was active somewhere.
TROY signal inh: inhibitors of TROY-driven NF-kB signaling, primary screen, Q293 LMP1-TROYcd cells, NF-kB luciferase, uHTS | AID 1347056, 2019 | Q293 LMP1-TROYcd NF-kB luciferase reporter, 4 h | inhibition, % at 10 µM | 0.98% of 360,000 active;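 active means compounds whose plate-normalised and pattern-corrected inhibition of the luciferase reporter signal at the single screening dose is 50% or more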
EWS-Fli inh: EWS/Fli-driven NR0B1 reporter inhibitors, primary screen, A673 cells, NR0B1 luciferase, luminescence, MLPCN library; viability-normalised; inhibition, % at 12.6 µM; 0.67% of 350,000 active;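 active means mean inhibition of at least 50% after viability correction, with every replicate also passing that limit; inconclusive means mean reaches 50% but only one of two replicates passes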;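 further: firefly luciferase signal divided by Alamar Blue viability fluorescence both relative to DMSO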
TWEAK Fn14 block: inhibitors of TWEAK-Fn14 signaling, primary screen, luciferase reporter cells, uHTS; 2% of 360,000 active; inhibition, % at 10 µM; AID 1159606, 2016; TWEAK-stimulated Fn14 reporter cells, luciferase luminescence, 8 h; in the data active means inhibition above about 50%
LGR2 antag: inhibitors of bursicon-induced LGR2 CRE-luciferase signal, primary screen, cell-based, HEK293, CRE-luciferase reporter, bursicon stimulation; bursicon-stimulated, 4 h; 0.35% of 380,000 active; inhibition, % at 9.99 µM;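 active means drop in luminescence signal, shown as inhibition above about 50% in the replicate tests, limit read from the data, passing the limit was not always enough; inconclusive means probably only some replicates passing the limit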;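 further: agonist challenge used bursicon conditioned medium at about half maximal strength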
Xi reactivation: activators of inactive X chromosome reactivation, primary screen, imaging, XiGFP fibroblasts, GFP high-content imaging, set 2; XiGFP mouse fibroblasts, % GFP-positive cells imaging, 3 d; cells co-treated with 5-aza-dC sensitizer; scaled so ellipticine positive control = 100%; activation, % at 7.58 µM; 0.055% of 360,000 active;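 active means mean normalized replicate activation at least 10% and every replicate at or above 10%; inconclusive means only one of the two criteria met; inactive means mean below 10% and not all replicates reach 10%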;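 further: 0% = median of on-plate neutral control wells and 100% = ellipticine 6 µM median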
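System: 68-5-11 XiGFP fibroblast line | Buffer or medium: DMEM containing 5-aza-dC | Compound: Single point | Times: Compounds 3 days, fix/stain 15 min at room temperature | Benchmarks: Positive control ellipticine, 6 µM final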
FN deposition inh: inhibitors of fibronectin matrix deposition, primary screen, AH1F cells, Alexa488-fibronectin fluorescence, plate reader; AH1F fibroblasts, overnight; inhibition, % at 12.6 µM; 0.086% of 350,000 active; AID 743247, 2014;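 active means mean inhibition across replicates of 30% or more, regardless of how many single replicates reach that level; inconclusive means mean under 30% yet at least half of replicates reach 30%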;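 further: positive control wells lacked labelled fibronectin entirely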
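test system = AH1F fibroblasts assembling fluorescent fibronectin matrix | quantity = 10000 AH1F cells per well | buffer or medium = DMEM plus 2% serum, read in PBS | doses = single dose, pinned | incubation = 1 h cell attachment, overnight exposure to compound and label | detection = fluorescence at 485 nm excitation, 525 nm emission | read-out basis = inhibition from reduced deposited-fibronectin fluorescence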
* marks the source's active call; other numbers are inactive results; ? = inconclusive; · = no result given.

SMILES | TROY signal inh | EWS-Fli inh | TWEAK Fn14 block | LGR2 antag | Xi reactivation | FN deposition inh
OCCCNc1ncnc2scc(-c3ccc(Cl)cc3)c12 | 32 | -15 | 73* | 19 | 0 | 8
Cc1ccc2cc(CCNS(=O)(=O)c3ccc(F)cc3)c(=O)[nH]c2c1C | 56* | 1 | 59* | 7 | 0 | -7
O=C(NCc1ccncc1)C1Cc2c(-c3ccc4c(c3)OCO4)ccnc2O1 (stereo unspecified) | 13 | 5 | 16 | 2 | 0 | 1
C[C@@H]1CN([C@@H](C)CO)S(=O)(=O)c2ccc(C#CC3CC3)cc2O[C@H]1CN(C)Cc1ccc(F)cc1 | · | 41 | · | 7 | 18* | 6
Cc1cc(OCC(O)CNC(C)c2ccccc2)ccc1C(C)C (stereo unspecified) | -19 | 20 | 0 | 66* | 0 | -2
CCOc1c(Br)cc(CNc2ccc(N3CCOCC3)cc2)cc1OC | 35 | 0 | -1 | 6 | 0 | 3
CCS(=O)(=O)N1CC2(C1)[C@H](c1ccccc1)[C@@H](CO)N2Cc1ccc(F)cc1 | · | -3 | · | -16 | 0 | 0
C[C@H](CO)N1C[C@H](C)[C@H](CN(C)CC2CC2)Oc2cc(-c3ccc(C#N)cc3)ccc2S1(=O)=O | · | 13 | · | -8 | -1 | 1
C[C@H](CO)N1C[C@H](C)[C@H](CN(C)CC2CC2)Oc2c(NS(=O)(=O)c3ccc(Cl)cc3)cccc2C1=O | · | 12 | · | 2 | 0 | ·
O=c1oc2cc(O)ccc2cc1S(=O)(=O)c1ccccc1 | 6 | · | 5 | -10 | 0 | 4
COc1ccc(OCC(O)CNC(C)c2ccccc2)cc1 (stereo unspecified) | -2 | 0 | 0 | -18 | 0 | -8
C[C@@H]1CN([C@@H](C)CO)C(=O)c2cc(C#Cc3cccc(F)c3)cnc2O[C@@H]1CN(C)CC1CC1 | · | 11 | · | -7 | -1 | ·
C[C@H]1CN([C@@H](C)CO)C(=O)c2cccc(NC(=O)c3cnccn3)c2O[C@H]1CN(C)S(=O)(=O)c1ccc(Cl)cc1 | · | 2 | · | 6 | 1 | 3
O=C(c1ccccc1)C1OC1C(=O)c1ccccc1 (stereo unspecified) | -63 | 1 | 70* | 7 | 0 | 15
COc1ccc(C(CCNC(C)c2ccccc2)C(C)C)cc1 (stereo unspecified) | -49 | 39 | -16 | 0 | 0 | 1
Cc1ccc(S(=O)(=O)N[C@@H]2CC[C@H](CCn3cc(-c4cccnc4)nn3)O[C@H]2CO)cc1 | · | -2 | · | 7 | 0 | ·
CC(=O)Nc1cc(-c2ccc(N3CCN(C)CC3)cc2)cn2c(-c3ccc(F)c(Cl)c3)cnc12 | 23 | 12 | -20 | 0 | 0 | -7
CCCCCCCCCCS(=O)(=O)N/N=C/c1ccc([N+](=O)[O-])cc1 | 51* | 4 | 4 | -8 | · | ·
COc1ccc(N/N=C(\C#N)C(=N)SCc2ccccc2)cc1 | 52* | -9 | 77* | 67* | 0 | -6
COc1ccc(C(=O)Nc2nc3ccccc3c(=O)[nH]2)cc1 | -25 | -6 | 53* | ? | · | 7
CO[C@@H]1CN(C)C(=O)c2ccc(NC(=O)c3ccccc3)cc2OC[C@H](C)N(C(C)=O)C[C@H]1C | · | -10 | · | -11 | 0 | -12
CCCCc1ccc(NC(=O)c2cnccn2)cc1 | 1 | 0 | 64* | 65* | 0 | -5
CO[C@@H]1CN(C)C(=O)c2ccc(NC(=O)Nc3ccccc3F)cc2OC[C@@H](C)N(C)C[C@@H]1C | · | -1 | · | 8 | 0 | -9
COc1cc(C2Nc3ccccc3C(=O)N2c2ccc3c(c2)OCCO3)ccc1OCC(C)C (stereo unspecified) | 24 | · | 67* | · | · | ·
Cc1cc(C(=O)C(C)OC(=O)c2ccc(NC(=O)CC#N)cc2)c(C)n1-c1ccccc1 (stereo unspecified) | 45 | 4 | 64* | 12 | 0 | 2
SMILES | TROY signal inh | EWS-Fli inh | TWEAK Fn14 block | LGR2 antag | Xi reactivation | FN deposition inh
Cc1noc(C)c1S(=O)(=O)N(C)C[C@@H]1Oc2ccc(NC(=O)CCN3CCOCC3)cc2CC(=O)N([C@@H](C)CO)C[C@H]1C | · | · | · | 6 | 0 | ·
CO[C@@H]1CN(C)C(=O)c2ccc(NC(C)=O)cc2OC[C@@H](C)N(C(=O)CC2CC2)C[C@H]1C | · | 8 | · | -1 | 0 | -1
CCOC(=O)/C(C#N)=C\c1cc(C)n(-c2ccccc2)c1C | 79* | · | 81* | · | · | -6
COc1cc(-c2onc3ccc(Br)cc23)cc(OC)c1OC | -9 | 56* | -6 | 18 | 0 | ·
CO[C@@H]1CN(C)C(=O)c2ccc(NC(=O)NC(C)C)cc2OC[C@H](C)N(C(=O)NC(C)C)C[C@H]1C | · | -3 | · | 17 | 0 | -1
CC1(C)CC(=O)C=C(Nc2ccc3c(c2)OCCO3)C1 | 50 | · | 70* | · | · | ·
Oc1c(I)cc(I)c2cccnc12 | -13 | 52* | -1 | · | 0 | 4
Cc1ccc(N/C=C/C(=O)c2cccs2)cc1C | 45 | 40 | 46 | 63* | 0 | 7
Nc1cc2c3ccccc3ccc2c2ccccc12 | 37 | -72 | 103* | 86* | 0 | 1
COc1cccc(C(=O)Nc2sc3c(c2C(=O)O)CCCC3)c1 | -14 | -207 | 29 | -48 | 0 | -4
COc1ccccc1-c1cc(C(F)(F)F)nc(S(=O)(=O)CCCC(=O)Nc2cc(C)on2)n1 | 39 | · | 39 | · | · | ·
CCN(CC)S(=O)(=O)c1ccc2[nH]cc(C(=O)NCCC3=CCCCC3)c(=O)c2c1 | 44 | · | 59* | · | · | ·
Nc1nccnc1C(=O)OCC(=O)C12CC3CC(CC(C3)C1)C2 | 7 | 0 | 13 | -7 | 0 | 1
COc1ccc(/C=C2\SC(=S)N(CCC(=O)N3CCCCC3)C2=O)cc1 | 14 | 12 | 50* | 0 | 0 | 9
NS(=O)(=O)c1ccc(CCNc2ccn3nc(-c4ccccc4)cc3n2)cc1 | -17 | -70 | 6 | -15 | 0 | -12
COc1ccccc1C(=O)Oc1cc(N)n(S(=O)(=O)c2ccccc2)n1 | 19 | 3 | 4 | -2 | 0 | ·
